Compound activity as filed in PubChem BioAssay.
KCNQ1 block = blocks the human KCNQ1 potassium channel. B-score at 10 µM. P51787. AID 2642. CHO-K1 KCNQ1, FluxOR thallium flux fluorescence; hits give high values. 310,000 tested, 1.3% active;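 active = compounds whose thallium flux B-score, printed positive for inhibition, exceeds three library SD while starting fluorescence stays within three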;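 also: channel opened by potassium depolarization with thallium stimulus after 20 min compound exposure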
Target sequence (P51787 whole entry, looked up): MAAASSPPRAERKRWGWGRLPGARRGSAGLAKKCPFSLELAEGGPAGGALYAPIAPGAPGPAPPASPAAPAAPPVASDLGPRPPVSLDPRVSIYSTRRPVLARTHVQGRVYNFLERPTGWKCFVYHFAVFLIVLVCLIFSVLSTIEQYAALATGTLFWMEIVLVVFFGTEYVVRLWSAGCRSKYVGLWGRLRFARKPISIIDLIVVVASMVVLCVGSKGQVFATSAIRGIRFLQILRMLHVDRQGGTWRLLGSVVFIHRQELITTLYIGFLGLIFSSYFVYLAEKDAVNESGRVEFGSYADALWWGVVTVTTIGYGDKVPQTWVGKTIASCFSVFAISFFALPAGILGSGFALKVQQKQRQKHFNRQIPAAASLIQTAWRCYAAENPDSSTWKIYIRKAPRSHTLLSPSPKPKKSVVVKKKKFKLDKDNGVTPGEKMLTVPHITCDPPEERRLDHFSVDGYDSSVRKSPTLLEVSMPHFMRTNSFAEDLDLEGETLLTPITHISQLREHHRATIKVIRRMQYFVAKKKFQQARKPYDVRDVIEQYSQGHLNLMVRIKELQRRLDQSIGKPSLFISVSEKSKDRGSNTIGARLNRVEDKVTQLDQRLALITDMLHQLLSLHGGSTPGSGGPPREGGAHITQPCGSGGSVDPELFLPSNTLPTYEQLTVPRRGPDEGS
KCNK3 block = human KCNK3 channel inhibition, primary screen; O14649; CHO-KCNK3 thallium flux, FluxOR fluorescence; hits give low values; B-score at 10 µM; 340,000 tested, 0.84% active; AID 602410;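 active = B-score under library mean minus 4 SD, starting fluorescence ratio at most library mean plus 5 SD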;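 also: more negative B-score means stronger inhibition of thallium flux through KCNK3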
KCNQ1 pot = potentiators or activators of human KCNQ1 potassium channel. CHO-K1 KCNQ1, thallium flux FluxOR fluorescence; hits give high values. 310,000 tested, 0.35% active. B-score at 10 µM. P51787;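 active = fluorescence ratio B-score, a plate-corrected score, at least three library SD, with initial intensity B-score within 5 SD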
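assay system = KCNQ1-transfected CHO-K1 cells | medium = assay buffer with matched DMSO | probe or stimulus = depolarizing K+/Tl+ stimulus, K2SO4 and Tl2SO4 each 12.5 mM in 5x stock | dosing = single dose | incubation = dye 90 min, compound 20 min, room temperature | detection = kinetic FluxOR fluorescence, 10 s baseline plus 110 s post-stimulus | evaluation = ratio B score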
KCNK9 inh = inhibitors of human KCNK9 two-pore domain potassium channel | Q9NPC2 | HEK293 KCNK9, FluxOR thallium flux fluorescence; hits give low values | B-score at 10 µM | 310,000 tested, 1.2% active | AID 488922;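 active = ratio B-score over 3 SD below the library mean, with starting fluorescence within 5 SD of its mean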;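 also: negative B-score means less thallium flux so channel inhibition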
hERG rescue = shields human hERG channel from block by proarrhythmic agents. AID 1511. CHO-hERG, FluxOR thallium flux, dofetilide IC70 present. 310,000 tested, 0.51% active. activation (rescue from dofetilide block), less the hit threshold, % at 10 µM. Q12809;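 active = activation above the mean of controls blocked by dofetilide plus 5 SD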;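 also: thallium influx through hERG after potassium depolarization seen as dye fluorescence rise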
KCNK9 inh conf = human KCNK9 inhibitor confirmation | shares compounds with KCNK9 inh | HEK293 KCNK9 cells, FluxOR thallium flux fluorescence | inhibition, % at 10 µM | 4,900 tested, 43% active;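 active = thallium signal inhibited by more than 5 SD of the compound-free buffer control wells, on both duplicate plates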;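 also: 0% = assay buffer control wells without compound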
Kir2-1 spec = tests whether KCNK9 modulators also affect mouse Kir2.1; shares compounds with KCNK9 inh; Kir2.1 cells, FluxOR thallium flux fluorescence; inhibition, % at 10 µM; 4,900 tested, 4% active; AID 492993;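 active = thallium signal drop more than 5 SD beyond the mean of the no-compound control wells, seen in both duplicate plates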;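 also: signal is fluorescence rise after thallium addition divided by baseline fluorescence; plate controls were assay buffer only for no effect and full block by chlorpromazine control for full effect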
HEK293 Tl ctr = non-induced cell nonspecific activity of KCNK9 modulators | shares compounds with KCNK9 inh | non-induced KCNK9-HEK293, FluxOR thallium flux | inhibition, % at 10 µM | 4,900 tested, 40% active | AID 492997;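 active = thallium signal drop beyond 5 SD of the untreated control mean, on both duplicate plates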;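 also: plate controls were buffer only IC0 wells for no effect and SID17386958 at its maximal inhibitory level for full effect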
Starred values were filed as active, the others as inactive; i = inactive; nt = no result given. In the library only some 3.1% were active in any assay of this set; here they are far more common.

SMILES | KCNQ1 block | KCNK3 block | KCNQ1 pot | KCNK9 inh | hERG rescue | KCNK9 inh conf | Kir2-1 spec | HEK293 Tl ctr
COc1ccccc1C(=O)NCc1ccccc1 | i | i | i | i | -7.9 | nt | nt | nt
CCC/C(=N/Nc1ccc(Cl)cc1)c1cnnc(-c2ccccc2)n1 | i | nt | i | i | -11.5 | nt | nt | nt
CCOC(=O)C1CCCN(Cc2cc(=O)oc3cc(C)c(C(C)C)cc23)C1 (centres undefined) | i | i | i | -9.25* | -11.3 | 52.5%* | i | 42.5%*
COc1ccc(N2CCN(C3CCCN(C(=O)C4=C(C)OCCO4)C3)CC2)cc1 (centres undefined) | i | i | i | i | -8.7 | nt | nt | nt
CCOC(=O)c1nn(C23CC4CC(CC(C4)C2)C3)c2c1C(=O)N(c1ccc(C)cc1)C2=O | i | i | i | i | -7.0 | nt | nt | nt
CO[C@H]1CC[C@@]2(C)[C@@H](CC[C@@H]3[C@@H]2CC[C@@]2(C)[C@H]3C[C@H](C(=O)N[C@@H](CCCN=C(N)N)C(=O)NCC(=O)N[C@@H](CC(=O)O)C(N)=O)O[C@]23CCCO3)C1 | nt | i | nt | nt | nt | nt | nt | nt
CC1Cc2ccccc2N1C(=O)CCn1c(=O)sc2ccccc21 (centres undefined) | i | i | i | i | -10.0 | i | i | i
CCN(CC)c1nc(C(N)=O)cc(-c2ccccc2)n1 | i | i | i | -8.53* | -7.6 | i | i | i
COc1ccc(C(=O)Nc2ccc(C(=O)c3ccccc3)cc2)cc1 | i | i | i | i | -7.2 | nt | nt | nt
Cc1ccc(-c2nnc(N3CCCCC3)c3ccccc23)cc1S(=O)(=O)NCC1CCCO1 (centres undefined) | i | i | i | -11.8* | -19.6 | i | i | i
NCc1cc2c3c(c1)CCCN3CCC2 | i | i | i | i | 1.9 | nt | nt | nt
COc1cc(OC)c(CN2CCN(c3ccc(F)cc3)CC2)cc1Br | i | i | i | i | -9.6 | i | i | i
COCC(=O)Nc1nnc(-c2ccc(C(C)(C)C)cc2)s1 | i | i | i | i | -18.8 | nt | nt | nt
COC(=O)c1ccccc1NC(=O)C12CC3CC(C1)CC(n1cnc(Cl)n1)(C3)C2 | i | i | i | i | -17.1 | i | i | i
CCOc1ccc(NC(=S)NCCCc2ccccc2)cc1 | i | i | i | i | -8.3 | nt | nt | nt
COc1ccc(-c2n(Cc3ccccc3)c3ccccc3[n+]2Cc2ccccc2)cc1 | 8* | i | i | -10.7* | -11.3 | i | 43.0%* | i
COc1ccc(N=C(c2ccccc2)c2c(C)[nH]n(-c3ccccc3)c2=O)c(OC)c1 | 6* | i | i | i | -16.5 | i | i | 32.5%*
COc1cccc(NC(=S)N/N=C2/CCCCc3ccccc32)c1 | i | i | 15* | i | -9.0 | i | i | i
CCOC(=O)c1ccccc1NC(=O)c1c(F)c(F)c(F)c(F)c1F | i | i | i | i | -15.8 | i | i | i
Cc1cc(C)c(S(=O)(=O)N2CCC(C(=O)NCc3ccc(Cl)cc3Cl)CC2)c(C)c1 | i | i | i | i | -7.5 | i | i | i
COc1nnc(-c2ccc(C)c(S(=O)(=O)NCC3CCCO3)c2)c2ccccc12 (centres undefined) | i | i | i | i | -7.8 | nt | nt | nt
CCCCCCC(=O)NNC(=O)c1c(O)c2ccccc2n(CC)c1=O | i | i | i | i | -7.2 | nt | nt | nt
Cc1csc(Sc2ccc([N+](=O)[O-])cc2C(=O)OCC(=O)NC(=O)NC(C)(C)C)n1 | i | i | i | i | -9.5 | nt | nt | nt
CC1(C)C=Cc2c(ccc3c2OC[C@H](c2ccc(O)cc2O)C3)O1 | nt | i | nt | nt | nt | nt | nt | nt
